Data on three compounds can be found in paper PMC7059760 (ACS applied materials & interfaces, 2019).

In brackets after ≈: the same amount, converted by molar mass. Like-named read-outs stand apart in the source and are kept apart here.

Assay [1] concerns antibenzothiostrobin mAb. The settings on record: noncompetitive FIA, synthetic peptide FITC-Ahx-CPDIWPTAWC; cited from earlier work.
Assay [2] concerns antibenzothiostrobin mAb. The settings on record: competitive phage ELISA; cited from earlier work.
Assay [3] has as its system antibenzothiostrobin mAb. The settings on record: noncompetitive phage ELISA; cited from earlier work.
The test system of assay [4] is antibenzothiostrobin mAb. The settings on record: ic-ELISA; cited from earlier work.
Assay [5] deals with antibenzothiostrobin mAb. The settings on record: competitive FIA, synthetic peptide FITC-Ahx-CSGLAEFMSC; cited from earlier work.
Assay [6] concerns antibenzothiostrobin mAb 4E8. More on the design: species or system murine. The settings on record: ITC; ratio of binding constants versus monomer. In short, it runs like this:
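Isothermal titration calorimetry at 25 °C. All samples were diluted in 10 mM BB and degassed. The mAb was in the cell, with water in the reference cell and buffer titrated as control. Peptide in the syringe was 260 μM (monomer), 150 μM (dimer) or 50 μM (tetramer). Run used 20 injections, 60 s initial delay and 1000 rpm stirring. N, K, ΔH and ΔS were obtained from a one-site fit, with a c value checked for quality.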

Assay [7] has as its system antibenzothiostrobin mAb. The assay can be described thus: Inner filter effect immunoassay. In kind it is binding, murine. The settings on record: ratio of SC50 values; analyte benzothiostrobin. The essentials:
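Homogeneous competitive format. The UCNP probe was NaYF4:Yb,Er, amine-silica coated and glutaraldehyde-coupled to the monomer, dimer or tetramer peptidomimetic, and the absorber was mAb-conjugated gold nanoflowers. Standard and both probes were mixed in BB for 1 h at 37 °C with gentle shaking. Emission at 657 nm was read under 980 nm laser excitation. ΔI (I−I0) was plotted against log analyte concentration, and SC50 was taken as 50% signal saturation.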

For `CO/C=C(/C(=O)OC)c1ccccc1CSc1nc2ccccc2s1` [benzothiostrobin], the SC50 in assay [1] was 93.4 ng/mL; in assay [3], 2.27 ng/mL. Also, the IC50 in assay [2] is 0.94 ng/mL (≈ 0.00253 µM); in assay [4], 7.55 ng/mL (≈ 0.0203 µM); in assay [5] it was 16.8 ng/mL (≈ 0.0452 µM).

“((Ac-CSGLAEFMSC)2K)2KK (bicyclic or more) [tetramer]”: the “fold higher affinity for mAb compared to monomer” value in assay [6] turned out to be 13.6 fold. Further, in assay [7], the “improvement of IFE-IA sensitivity compared to dimer” value is given as around 3 fold and the “improvement of IFE-IA sensitivity compared to monomer” value is on record as “approximately 6 fold”.

As for “(Ac-CSGLAEFMSC)2KK (bicyclic or more) [dimer]”, in assay [6], the “fold higher affinity for mAb compared to monomer” value is 1.87 fold.
